Test results published in ChEMBL document CHEMBL3779892, “Increasing the binding affinity of VEGFR-2 inhibitors by extending their hydrophobic interaction with the active site: Design, synthesis and biological evaluation of 1-substituted-4-(4-methoxybenzyl)phthalazine derivatives” (Eur J Med Chem, 2016).

What was measured:
Format in all cases: functional
T47D = test: Growth inhibition of human T47D cells at 10 uM after 48 hrs by sulforhodamine B assay; conditions: read-out: GI
Procedure, shortened: (§1)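 NCI-60 panel, adherent cells grown in RPMI 1640 with 5% FBS and 2 mM L-glutamine, plated at 5000–40,000 cells/well and preincubated 24 h at 37 °C, 5% CO2. 10 µM final compound from DMSO stock, triplicate wells, 48 h. Fixed with cold TCA (10% final, 60 min, 4 °C) and stained with 0.4% SRB. Absorbance read at 515 nm; growth calculated against time-zero and control wells.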

MDA-MB-468 = test: Growth inhibition of human MDA-MB-468 cells at 10 uM after 48 hrs by sulforhodamine B assay; conditions: MDA-MB-468, 48 h, read-out: GI
Procedure, shortened: (§2)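 Run at NCI on the 60-line panel. Cells grown in RPMI 1640 with 5% FBS and 2 mM L-glutamine, plated at 5000–40,000 cells/well by doubling time, and held 24 h at 37 °C before dosing. Drug (DMSO stock) given at a single final 10 µM in triplicate wells for 48 h. Adherent cells fixed with cold TCA (10% final), suspension cells with 16% TCA. SRB stain read at 515 nm. Percent growth from Tz, C and Ti.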

K562 = test: Growth inhibition of human K562 cells at 10 uM after 48 hrs by sulforhodamine B assay; conditions: K562, 48 h, read-out: GI; procedure, shortened: as §2
[1] = Growth inhibition of human MOLT4 cells at 10 uM after 48 hrs by sulforhodamine B assay; conditions: MOLT-4, 48 h, read-out: GI; procedure, shortened: as §2
SR = test: Growth inhibition of human SR cells at 10 uM after 48 hrs by sulforhodamine B assay; conditions: read-out: GI
Procedure, shortened: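 NCI-60 screen. Cells were grown in RPMI 1640 with 5% FBS and 2 mM L-glutamine, plated at 5000–40,000 cells/well and held 24 h at 37 °C, 5% CO2. Single 10 µM final dose from DMSO stock, triplicate wells, 48 h. Settled cells were fixed with 80% TCA (16% final) and stained with 0.4% SRB. Dye was solubilized in 10 mM Tris and read at 515 nm. Growth was calculated against time-zero and untreated wells.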

A549 = test: Growth inhibition of human A549 cells at 10 uM after 48 hrs by sulforhodamine B assay; conditions: A549, 48 h, read-out: GI; procedure, shortened: as §2
[2] = Growth inhibition of human HOP62 cells at 10 uM after 48 hrs by sulforhodamine B assay; conditions: HOP-62, 48 h, read-out: GI; procedure, shortened: as §2
[3] = Growth inhibition of human HOP92 cells at 10 uM after 48 hrs by sulforhodamine B assay; conditions: HOP-92, 48 h, read-out: GI; procedure, shortened: as §2
NCI-H322M = test: Growth inhibition of human NCI-H322M cells at 10 uM after 48 hrs by sulforhodamine B assay; conditions: read-out: GI; procedure, shortened: as §2
[4] = Growth inhibition of human COLO205 cells at 10 uM after 48 hrs by sulforhodamine B assay; conditions: COLO 205, 48 h, read-out: GI; procedure, shortened: as §2
[5] = Growth inhibition of human HCC2998 cells at 10 uM after 48 hrs by sulforhodamine B assay; conditions: HCC 2998, 48 h, read-out: GI; procedure, shortened: as §2
HT-29 = test: Growth inhibition of human HT-29 cells at 10 uM after 48 hrs by sulforhodamine B assay; conditions: HT-29, 48 h, read-out: GI; procedure, shortened: as §2
[6] = Growth inhibition of human SW620 cells at 10 uM after 48 hrs by sulforhodamine B assay; conditions: SW-620, 48 h, read-out: GI; procedure, shortened: as §1
[7] = Growth inhibition of human SF295 cells at 10 uM after 48 hrs by sulforhodamine B assay; conditions: SF-295, 48 h, read-out: GI; procedure, shortened: as §2
[8] = Growth inhibition of human SF539 cells at 10 uM after 48 hrs by sulforhodamine B assay; conditions: SF-539, 48 h, read-out: GI; procedure, shortened: as §2
[9] = Growth inhibition of human SNB19 cells at 10 uM after 48 hrs by sulforhodamine B assay; conditions: SNB-19, 48 h, read-out: GI; procedure, shortened: as §2
[10] = Growth inhibition of human SNB75 cells at 10 uM after 48 hrs by sulforhodamine B assay; conditions: SNB-75, 48 h, read-out: GI; procedure, shortened: as §2
U-251 = test: Growth inhibition of human U251 cells at 10 uM after 48 hrs by sulforhodamine B assay; conditions: U-251, 48 h, read-out: GI; procedure, shortened: as §1
[11] = Growth inhibition of human LOXIMVI cells at 10 uM after 48 hrs by sulforhodamine B assay; conditions: LOX IMVI, read-out: GI; procedure, shortened: as §2
M14 = test: Growth inhibition of human M14 cells at 10 uM after 48 hrs by sulforhodamine B assay; conditions: M14, 48 h, read-out: GI; procedure, shortened: as §2
MDA-MB-435 = test: Growth inhibition of human MDA-MB-435 cells at 10 uM after 48 hrs by sulforhodamine B assay; conditions: MDA-MB-435, 48 h, read-out: GI; procedure, shortened: as §2
SK-MEL-28 = test: Growth inhibition of human SK-MEL-28 cells at 10 uM after 48 hrs by sulforhodamine B assay; conditions: SK-MEL-28, 48 h, read-out: GI; procedure, shortened: as §2
SK-MEL-5 = test: Growth inhibition of human SK-MEL-5 cells at 10 uM after 48 hrs by sulforhodamine B assay; conditions: SK-MEL-5, 48 h, read-out: GI; procedure, shortened: as §2
[12] = Growth inhibition of human UACC257 cells at 10 uM after 48 hrs by sulforhodamine B assay; conditions: UACC-257, 48 h, read-out: GI; procedure, shortened: as §1
[13] = Growth inhibition of human UACC62 cells at 10 uM after 48 hrs by sulforhodamine B assay; conditions: UACC-62, 48 h, read-out: GI; procedure, shortened: as §1
[14] = Growth inhibition of human OVCAR3 cells at 10 uM after 48 hrs by sulforhodamine B assay; conditions: OVCAR-3, 48 h, read-out: GI; procedure, shortened: as §2
[15] = Growth inhibition of human OVCAR8 cells at 10 uM after 48 hrs by sulforhodamine B assay; conditions: OVCAR-8, 48 h, read-out: GI; procedure, shortened: as §2
[16] = Growth inhibition of human NCI-ADR-RES cells at 10 uM after 48 hrs by sulforhodamine B assay; conditions: read-out: GI; procedure, shortened: as §2
ACHN = test: Growth inhibition of human ACHN cells at 10 uM after 48 hrs by sulforhodamine B assay; conditions: read-out: GI; procedure, shortened: as §2
SN12C = test: Growth inhibition of human SN12C cells at 10 uM after 48 hrs by sulforhodamine B assay; conditions: read-out: GI; procedure, shortened: as §2
[17] = Growth inhibition of human TK10 cells at 10 uM after 48 hrs by sulforhodamine B assay; conditions: TK-10, 48 h, read-out: GI; procedure, shortened: as §1
[18] = Growth inhibition of human UO31 cells at 10 uM after 48 hrs by sulforhodamine B assay; conditions: UO-31, 48 h, read-out: GI; procedure, shortened: as §1
[19] = Growth inhibition of human DU145 cells at 10 uM after 48 hrs by sulforhodamine B assay; conditions: DU-145, 48 h, read-out: GI; procedure, shortened: as §2
MCF7 = test: Growth inhibition of human MCF7 cells at 10 uM after 48 hrs by sulforhodamine B assay; conditions: MCF7, 48 h, read-out: GI; procedure, shortened: as §2

| SMILES | inhibition of growth at 10 µM (T47D) [%] | inhibition of growth at 10 µM (MDA-MB-468) [%] | inhibition of growth at 10 µM (K562) [%] | inhibition of growth at 10 µM [1] [%] | inhibition of growth at 10 µM (SR) [%] | inhibition of growth at 10 µM (A549) [%] | inhibition of growth at 10 µM [2] [%] | inhibition of growth at 10 µM [3] [%] | inhibition of growth at 10 µM (NCI-H322M) [%] | inhibition of growth at 10 µM [4] [%] | inhibition of growth at 10 µM [5] [%] | inhibition of growth at 10 µM (HT-29) [%] | inhibition of growth at 10 µM [6] [%] | inhibition of growth at 10 µM [7] [%] | inhibition of growth at 10 µM [8] [%] | inhibition of growth at 10 µM [9] [%] | inhibition of growth at 10 µM [10] [%] | inhibition of growth at 10 µM (U-251) [%] | inhibition of growth at 10 µM [11] [%] | inhibition of growth at 10 µM (M14) [%] | further results |
| --- | --- | --- | --- | --- | --- | --- | --- | --- | --- | --- | --- | --- | --- | --- | --- | --- | --- | --- | --- | --- | --- |
| COc1ccc(Cc2nnc(Nc3ccc(NC(=O)Nc4ccccc4)cc3)c3ccccc23)cc1 | 41 | < 30 | < 30 | 30 | < 30 | < 30 | < 30 | < 30 | < 30 | < 30 | < 30 | < 30 | < 30 | < 30 | < 30 | < 30 | < 30 | 32 | < 30 | < 30 | inhibition of growth at 10 µM (MDA-MB-435): < 30%; inhibition of growth at 10 µM (SK-MEL-28): < 30%; inhibition of growth at 10 µM (SK-MEL-5): < 30%; inhibition of growth at 10 µM [12]: < 30%; inhibition of growth at 10 µM [13]: < 30%; inhibition of growth at 10 µM [14]: < 30%; inhibition of growth at 10 µM [15]: < 30%; inhibition of growth at 10 µM [16]: < 30%; inhibition of growth at 10 µM (ACHN): < 30%; inhibition of growth at 10 µM (SN12C): < 30%; inhibition of growth at 10 µM [17]: < 30%; inhibition of growth at 10 µM [18]: < 30%; inhibition of growth at 10 µM [19]: < 30%; inhibition of growth at 10 µM (MCF7): < 30% |
| COc1ccc(Cc2nnc(Nc3ccc(NC(=O)Nc4cccc(C(F)(F)F)c4)cc3)c3ccccc23)cc1 | < 30 | < 30 | < 30 | 37 | 34 | 35 | < 30 | < 30 | < 30 | < 30 | < 30 | < 30 | < 30 | < 30 | < 30 | 30 | 31 | 30 | < 30 | 30 | inhibition of growth at 10 µM (MDA-MB-435): < 30%; inhibition of growth at 10 µM (SK-MEL-28): < 30%; inhibition of growth at 10 µM (SK-MEL-5): < 30%; inhibition of growth at 10 µM [12]: < 30%; inhibition of growth at 10 µM [13]: < 30%; inhibition of growth at 10 µM [14]: < 30%; inhibition of growth at 10 µM [15]: < 30%; inhibition of growth at 10 µM [16]: < 30%; inhibition of growth at 10 µM (ACHN): 41%; inhibition of growth at 10 µM (SN12C): < 30%; inhibition of growth at 10 µM [17]: < 30%; inhibition of growth at 10 µM [18]: < 30%; inhibition of growth at 10 µM [19]: < 30%; inhibition of growth at 10 µM (MCF7): < 30% |
| COc1ccc(Cc2nnc(Nc3ccc(NC(=O)Nc4ccc(C#N)cc4)cc3)c3ccccc23)cc1 | 48 | < 30 | 50 | 56 | 43 | 36 | 33 | < 30 | < 30 | < 30 | < 30 | 45 | < 30 | 86 | 67 | 43 | 57 | 63 | 46 | 35 | inhibition of growth at 10 µM (MDA-MB-435): < 30%; inhibition of growth at 10 µM (SK-MEL-28): 45%; inhibition of growth at 10 µM (SK-MEL-5): < 33%; inhibition of growth at 10 µM [12]: < 30%; inhibition of growth at 10 µM [13]: < 30%; inhibition of growth at 10 µM [14]: < 30%; inhibition of growth at 10 µM [15]: < 30%; inhibition of growth at 10 µM [16]: < 30%; inhibition of growth at 10 µM (ACHN): 48%; inhibition of growth at 10 µM (SN12C): < 30%; inhibition of growth at 10 µM [17]: < 30%; inhibition of growth at 10 µM [18]: 44%; inhibition of growth at 10 µM [19]: < 30%; inhibition of growth at 10 µM (MCF7): 45% |
| COc1ccc(Cc2nnc(Nc3ccc(NC(=O)Nc4ccccc4Cl)cc3)c3ccccc23)cc1 | 52 | < 30 | < 30 | < 30 | < 30 | < 30 | < 30 | < 30 | < 30 | < 30 | < 30 | < 30 | < 30 | < 30 | < 30 | < 30 | < 30 | < 30 | < 30 | < 30 | inhibition of growth at 10 µM (MDA-MB-435): < 30%; inhibition of growth at 10 µM (SK-MEL-28): < 30%; inhibition of growth at 10 µM (SK-MEL-5): < 30%; inhibition of growth at 10 µM [12]: < 30%; inhibition of growth at 10 µM [13]: < 30%; inhibition of growth at 10 µM [14]: < 30%; inhibition of growth at 10 µM [15]: < 30%; inhibition of growth at 10 µM [16]: < 30%; inhibition of growth at 10 µM (ACHN): < 30%; inhibition of growth at 10 µM (SN12C): < 30%; inhibition of growth at 10 µM [17]: < 30%; inhibition of growth at 10 µM [18]: < 30%; inhibition of growth at 10 µM [19]: < 30%; inhibition of growth at 10 µM (MCF7): 32% |
